The test system of data set [1] is liver cancer cell line (HepG-2). The data set is described as follows: MTT anticancer activity, HepG-2. The class given is cell-based. Conditions: Homo sapiens, HepG2, 72 h, read-out: HepG-2 IC50. Put shortly:
(§1)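 ATCC-sourced cancer cell lines were used: HepG-2 liver, NFS-60 myeloid leukaemia and PC-3 prostate. Cells were incubated with test compound for 72 h, viability was measured by MTT, and IC50 was derived. Doxorubicin served as reference drug. Results are mean ± SEM; significance was by Tukey post hoc ANOVA.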

Data set [2] is described as follows: MTT anticancer activity, Caco-2. The class given is cell-based, human. The conditions noted are these: human, Caco-2, Caco-2 SI (selectivity index), Wi-38 EC50 divided by Caco-2 IC50. Put shortly:
(§2)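 ATCC-sourced Caco-2 colon cancer cells were exposed to test compound for 72 h. Viability was read by microculture MTT, with doxorubicin as reference, and IC50 was derived. Normal human lung fibroblasts (Wi-38) were run in the same 72 h MTT format to obtain IC50 and EC100 for selectivity. Results are mean ± SEM.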

Data set [3] concerns the target T1, PIM-1 kinase (Homo sapiens, UniProt P11309). The format is biochemical. The conditions noted are these: Lineweaver-Burk double-reciprocal plot; for mode of PIM-1 kinase inhibition: in the presence of ATP; for Km change / Vmax change: versus control.
For data set [4], the target named is T1, PIM-1 kinase. In words: In vitro PIM-1 kinase inhibition. The format is biochemical. The conditions noted are these: from pIC50 and molecular size.
Data set [5] concerns colon cancer cells (Caco-2). In words: MTT anticancer activity, Caco-2. Conditions: Homo sapiens, Caco-2, 72 h, read-out: Caco-2 IC50. The class given is cell-based, human. Put shortly:
as §2

In data set [6] the test system is myeloid leukaemia cell line (NFS-60). The data set is described as follows: MTT anticancer activity, NFS-60. The format is cell-based. The conditions noted are these: NFS-60, 72 h, read-out: NFS-60 IC50. Put shortly: as §1
The test system of data set [7] is prostate cancer cell line (PC-3). In words: MTT anticancer activity, PC-3. The format is cell-based. Conditions: Homo sapiens, 72 h, read-out: PC-3 IC50. Put shortly:
as §1

Usually IC50 stands for the point on the concentration scale where inhibition reaches its midpoint.

T1 sequence (P11309 whole entry): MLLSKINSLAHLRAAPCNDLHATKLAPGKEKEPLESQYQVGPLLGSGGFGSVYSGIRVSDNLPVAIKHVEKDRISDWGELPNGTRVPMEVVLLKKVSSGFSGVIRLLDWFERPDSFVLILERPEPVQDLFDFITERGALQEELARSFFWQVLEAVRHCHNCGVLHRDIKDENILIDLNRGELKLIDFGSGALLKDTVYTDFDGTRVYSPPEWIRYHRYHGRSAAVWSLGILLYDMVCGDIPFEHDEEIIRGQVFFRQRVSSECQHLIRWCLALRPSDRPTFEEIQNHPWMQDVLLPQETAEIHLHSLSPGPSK

Take `Nc1n[nH]c2nc(-c3cccc(O)c3)cc(-c3cc4ccccc4nc3N3CCOCC3)c12` [Compound 6a, 3-(3-Amino-4-(2-morpholin-4-yl-quinolin-3-yl)-1H-pyrazolo[3,4-b]pyridin-6-yl)phenol]: the IC50 in data set [1] stood at 66.7 nM.
Regarding `CCOc1nc(-c2cccc(O)c2)cc(-c2cc3cc(Cl)ccc3nc2N2CCOCC2)c1C#N` [Compound 4b, 4-(6-Chloro-2-morpholin-4-yl-quinolin-3-yl)-2-ethoxy-6-(3-hydroxyphenyl)pyridine-3-carbonitrile], the 50% inhibitory concentration (IC50) in data set [1] stood at 59 nM.
On to `CCCOc1nc(-c2cccc(O)c2)cc(-c2cc3cc(OC)ccc3nc2N2CCOCC2)c1C#N` [Compound 4f, 6-(3-Hydroxyphenyl)-4-(6-methoxy-2-morpholin-4-yl-quinolin-3-yl)-2-propoxypyridine-3-carbonitrile], for which the selectivity ratio at 72 h in data set [2] is at least 1.6. The 50% inhibitory concentration (IC50) in data set [1] is 16.4 nM. Further, on PIM-1 kinase [3], the “mode of PIM-1 kinase inhibition” value is “both ATP competitive and non-competitive inhibitors”; the Km change result was “increase”; the Vmax change entry is “reduced”. The “LE (ligand efficiency), PIM-1 kinase” value on PIM-1 kinase [4] is around 0.3.
Take `CCOc1nc(-c2cccc(O)c2)cc(-c2cc3cc(OC)ccc3nc2N2CCOCC2)c1C#N` [Compound 4c, 2-Ethoxy-6-(3-hydroxyphenyl)-4-(6-methoxy-2-morpholin-4-yl-quinolin-3-yl)pyridine-3-carbonitrile]: the IC50 in data set [5] worked out at 7 nM; in data set [1], 13.2 nM; in data set [6], 6 nM; in data set [7], 5 nM. Besides, the “mode of PIM-1 kinase inhibition” value at PIM-1 kinase [3] was “both ATP competitive and non-competitive inhibitors”. In addition, the Km change result on PIM-1 kinase [3] is “increase”. The Vmax change entry at PIM-1 kinase [3] is given as “reduced”. On PIM-1 kinase [4], the “LE (ligand efficiency), PIM-1 kinase” value is reported as around 0.3.

The record behind these values is article PMC10795791 (Journal of Enzyme Inhibition and Medicinal Chemistry, 2024).
